NTR1 agonist: activates human neurotensin receptor 1. activation, % at 20 µM. NTR1-U2OS beta-arrestin-GFP spot imaging, agonist mode. P30989. actives 0.17% (n = 330,000);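 active = activation at or above 40% of the spot to cytoplasm intensity ratio, with at least 20 cells analyzed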;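 also: 0% = DMSO without peptide and 100% = 100 nM NTR1 peptide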
PLC-beta3 inh: inhibitors of human phospholipase C beta3; Purified PLC-beta3, fluorogenic substrate, fluorescence; inhibition, % at 12.2 µM; actives 0.18% (n = 370,000);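 also: 0% = median of compound wells on plate and 100% = full blocker control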
Arrestin-AP2 inh: blocks beta-arrestin peptide binding to AP2 adaptin; actives 0.31% (n = 340,000); FITC-arrestin peptide / GST-AP2 beads, flow cytometry; AP2 beta2 appendage carries R879A mutation; AID 504490; inhibition, % at 10 µM;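 active = inhibition above a set limit, near 3 SD of compounds lacking own fluorescence, cut at about 54% in these data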;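 also: plate controls were DMSO wells for no effect and 5 µM unlabelled arrestin peptide for full effect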
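Material – GST-tagged AP2 beta2-adaptin appendage (R879A) on 4 µm glutathione beads · Probe or stimulus – fluorescein-tagged arrestin peptide at 50 nM final · Timing – 12 min plus 1 h, RT · Detection – bead flow cytometry, FITC channel · Read-out basis – inhibition as reduced fluorescein signal on beads, percent · Medium – PBS plus Tween 20 (0.05%) and BSA (0.1%)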
PLC-gamma1 inh: PLC-gamma1 (human) inhibition, primary screen. actives 0.84% (n = 370,000). inhibition, % at 12.2 µM. purified PLC-gamma1, fluorogenic substrate, fluorescence. P19174; in the data active = inhibition above about 9.5%
Target sequence (P19174 whole entry, looked up): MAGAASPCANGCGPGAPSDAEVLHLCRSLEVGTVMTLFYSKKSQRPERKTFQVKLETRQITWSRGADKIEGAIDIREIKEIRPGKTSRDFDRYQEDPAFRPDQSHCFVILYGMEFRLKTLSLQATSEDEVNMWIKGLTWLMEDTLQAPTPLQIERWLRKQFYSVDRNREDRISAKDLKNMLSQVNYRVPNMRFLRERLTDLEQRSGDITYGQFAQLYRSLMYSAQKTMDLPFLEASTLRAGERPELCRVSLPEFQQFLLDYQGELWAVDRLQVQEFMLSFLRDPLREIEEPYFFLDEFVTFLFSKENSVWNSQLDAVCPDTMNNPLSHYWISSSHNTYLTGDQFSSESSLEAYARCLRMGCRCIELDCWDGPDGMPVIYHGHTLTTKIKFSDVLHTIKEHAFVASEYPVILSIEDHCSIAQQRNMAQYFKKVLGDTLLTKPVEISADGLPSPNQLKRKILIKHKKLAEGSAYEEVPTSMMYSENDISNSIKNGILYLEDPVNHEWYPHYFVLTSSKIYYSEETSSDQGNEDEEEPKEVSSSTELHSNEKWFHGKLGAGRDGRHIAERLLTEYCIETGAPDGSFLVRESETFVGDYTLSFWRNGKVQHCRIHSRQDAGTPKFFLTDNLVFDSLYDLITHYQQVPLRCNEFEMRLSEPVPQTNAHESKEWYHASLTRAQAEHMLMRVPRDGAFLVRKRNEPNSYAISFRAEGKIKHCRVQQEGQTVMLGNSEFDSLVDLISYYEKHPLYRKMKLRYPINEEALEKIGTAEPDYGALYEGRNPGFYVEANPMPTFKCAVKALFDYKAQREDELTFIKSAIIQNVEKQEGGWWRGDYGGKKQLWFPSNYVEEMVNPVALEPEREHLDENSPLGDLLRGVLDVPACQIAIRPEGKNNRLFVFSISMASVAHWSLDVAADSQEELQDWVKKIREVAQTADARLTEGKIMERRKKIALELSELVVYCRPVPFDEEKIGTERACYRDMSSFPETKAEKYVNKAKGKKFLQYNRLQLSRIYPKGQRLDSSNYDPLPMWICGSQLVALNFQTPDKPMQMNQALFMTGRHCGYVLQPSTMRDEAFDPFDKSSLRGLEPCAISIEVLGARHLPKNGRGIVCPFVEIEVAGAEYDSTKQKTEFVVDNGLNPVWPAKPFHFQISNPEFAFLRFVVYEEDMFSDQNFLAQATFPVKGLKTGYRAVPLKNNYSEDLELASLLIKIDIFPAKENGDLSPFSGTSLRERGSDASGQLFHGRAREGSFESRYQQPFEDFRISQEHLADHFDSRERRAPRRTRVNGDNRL
PLCgamma1 ctr: PLC-gamma1 inhibition, counter-screen for PLC-beta3 hits; shares compounds with PLC-gamma1 inh; purified PLC-gamma1, fluorogenic substrate, fluorescence; actives 3.1% (n = 3,300); inhibition, % at 12.3 µM; in the data active = inhibition above about 9.5%
PLCb3 confirm: human PLC-beta3 inhibition, confirmation | inhibition, % at 12.3 µM | shares compounds with PLC-gamma1 inh | actives 1% (n = 3,300) | purified PLC-beta3, fluorogenic substrate fluorescence
* hit, by the source's call. Hits are enriched below; roughly 1.3% of the tested compounds scored in any of these assays. Rule as the data show it, unless noted: active = inhibition above about 11%; inactive = the rest.

Screening COc1cccc(Cn2cc(COC(=O)N3CCOCC3)nn2)c1 returned PLC-beta3 inh -0.8 and PLC-gamma1 inh -0.7.
`CCC(C)[C@H]1CNCCN1CC1(c2ccccc2)CC1` (stereo partly drawn) gave NTR1 agonist -2.2, PLC-beta3 inh 13.8*, Arrestin-AP2 inh 1.8, PLC-gamma1 inh 7.7, PLCgamma1 ctr -3.9 and PLCb3 confirm -6.0.
`COc1cccc(NC(=O)C(Sc2nnc(Nc3ccccc3C)s2)c2ccccc2)c1` (stereo not drawn) gave NTR1 agonist 5.9, PLC-beta3 inh 3.7, Arrestin-AP2 inh -1.2, PLC-gamma1 inh 10.0*, PLCgamma1 ctr 7.5 and PLCb3 confirm 0.9.
`O=C(/C=C/c1ccc(S(=O)(=O)NCc2ccco2)cc1)N1CCN(c2ccccc2)CC1` gave NTR1 agonist 0.6, PLC-beta3 inh -0.9, Arrestin-AP2 inh -12.5 and PLC-gamma1 inh 1.1.
`O=C(NCCc1cccc(F)c1)c1cc2ccccn2n1` gave PLC-beta3 inh -3.8 and PLC-gamma1 inh -0.9.
Screening C/C=C/C(=O)N1CCC(C(=O)NC2CCCc3ccccc32)CC1 (stereo not drawn) returned PLC-beta3 inh 2.7 and PLC-gamma1 inh 1.6.
Screening Cc1[nH]nc(Nc2ccc(C(C)C)cc2)c1[N+](=O)[O-] returned NTR1 agonist 1.5, PLC-beta3 inh -3.8, Arrestin-AP2 inh -2.8, PLC-gamma1 inh 10.6*, PLCgamma1 ctr -3.5 and PLCb3 confirm -2.5.
For COc1ccc(NC(=O)c2cc(-c3cc(Cl)ccc3OC)n[nH]2)c(OC)c1 the results were PLC-beta3 inh 4.7, PLC-gamma1 inh 12.3*, PLCgamma1 ctr -7.6 and PLCb3 confirm -9.3.
`Cc1ccc(C(=O)OCC(=O)Nc2ccccc2C(F)(F)F)cc1S(=O)(=O)N1CCOCC1` gave NTR1 agonist -3.1, PLC-beta3 inh 10.9*, Arrestin-AP2 inh 20.5, PLC-gamma1 inh 5.9, PLCgamma1 ctr -5.7 and PLCb3 confirm -2.9.
For O=C(Nc1ccc2c(c1)OCCO2)C1CCN(C(=O)c2ccc(Br)cc2)CC1 the results were NTR1 agonist 0.9, PLC-beta3 inh -1.0, Arrestin-AP2 inh -13.2 and PLC-gamma1 inh -0.1.
For Fc1ccc(CNCc2ccco2)cc1 the results were NTR1 agonist 0.0, PLC-beta3 inh 0.8, Arrestin-AP2 inh -4.6, PLC-gamma1 inh 12.2*, PLCgamma1 ctr -1.1 and PLCb3 confirm -0.5.
O=C(Cc1ccc(NC(=O)C2CCN(C(=O)C3CCCCC3)CC2)cc1)Nc1ccc(C(=O)N2CCOCC2)cc1 was read as PLC-beta3 inh 9.7, Arrestin-AP2 inh -6.8, PLC-gamma1 inh 12.9*, PLCgamma1 ctr 0.2 and PLCb3 confirm 3.3.
`CCN1CCN(CC(=O)NC2CCCCC2)C(=O)C1=O` gave NTR1 agonist -0.5, PLC-beta3 inh 6.7, Arrestin-AP2 inh 8.0 and PLC-gamma1 inh 6.7.
For CNCCCN1c2ccccc2CCc2ccccc21 the results were NTR1 agonist -0.6, PLC-beta3 inh 2.9, Arrestin-AP2 inh 6.3, PLC-gamma1 inh 10.2*, PLCgamma1 ctr 5.2 and PLCb3 confirm 0.4.
For CCOC(=O)c1ccc(N/C(=N\S(=O)(=O)c2ccccc2C)c2ccccc2)cc1 the results were NTR1 agonist 5.0, PLC-beta3 inh 2.1, Arrestin-AP2 inh 14.3, PLC-gamma1 inh 10.3*, PLCgamma1 ctr -1.7 and PLCb3 confirm -3.6.
`COc1ccc(OC)c(S(=O)(=O)N2CCCC(C(=O)N3CCN(Cc4ccccc4)CC3)C2)c1` (stereo not drawn) gave PLC-beta3 inh 0.6 and PLC-gamma1 inh 4.3.
`Cc1noc(C)c1S(=O)(=O)N1CCCc2nc(-c3ccc(Br)cc3)ccc21` gave PLC-beta3 inh -5.1 and PLC-gamma1 inh -1.6.
CCOC(=O)NC(Nc1nnc(SCC)s1)(C(F)(F)F)C(F)(F)F was read as NTR1 agonist 0.7, PLC-beta3 inh 5.9, Arrestin-AP2 inh -6.2, PLC-gamma1 inh 11.1*, PLCgamma1 ctr -6.7 and PLCb3 confirm -5.3.
`Cc1ccc(C(=O)NNC(=O)C2CCN(C(=O)OC(C)(C)C)CC2)cc1` gave NTR1 agonist -0.3, PLC-beta3 inh -5.7, Arrestin-AP2 inh 25.0 and PLC-gamma1 inh -1.4.
For CCn1c2ccccc2c2cc(NC(=O)c3cccc(OC)c3)ccc21 the results were NTR1 agonist 7.9 and Arrestin-AP2 inh 3.1.
COc1ccc(Cl)c(NC(=O)Nc2c(C)n(-c3ccccc3)c(=O)n2C)c1 was read as NTR1 agonist -0.1, PLC-beta3 inh 1.0, Arrestin-AP2 inh 19.4 and PLC-gamma1 inh -0.5.
For O=C(NC1CCCCN(Cc2ccc(Cl)cc2)C1=O)c1ccc(COc2ccccc2)cc1 (stereo not drawn) the results were PLC-beta3 inh -13.4 and PLC-gamma1 inh 1.1.
`CCNC(=O)COC(=O)C1CCN(S(=O)(=O)c2ccc3c(c2)OCCO3)CC1` gave NTR1 agonist 0.7, PLC-beta3 inh -4.0, Arrestin-AP2 inh -1.7, PLC-gamma1 inh 10.2*, PLCgamma1 ctr -4.4 and PLCb3 confirm -1.0.
COC(=O)[C@]12C[C@H](CC(=O)NCC34CC5CC(CC(C5)C3)C4)C(=O)N(Cc3ccc(Cl)cc3Cl)C1=C[C@H](C(C)(C)C)O[C@@H]2C was read as PLC-beta3 inh 4.7 and PLC-gamma1 inh -1.3.
For CC1(C(=O)NC2CCCCCCC2)CCC(=O)N1Cc1cccnc1 (stereo not drawn) the results were NTR1 agonist -0.6, PLC-beta3 inh 4.1, Arrestin-AP2 inh 6.4, PLC-gamma1 inh 13.1*, PLCgamma1 ctr -0.3 and PLCb3 confirm -1.5.
Cc1noc(C)c1COc1ccccc1C(=O)NNC(=O)c1ccccc1 was read as NTR1 agonist -0.4, PLC-beta3 inh 8.8, Arrestin-AP2 inh -10.3, PLC-gamma1 inh 11.4*, PLCgamma1 ctr -0.7 and PLCb3 confirm 0.9.
For CC12CCC(C(=O)N3CCCCC3)(CC1=O)C2(C)C (stereo not drawn) the results were NTR1 agonist -0.7, PLC-beta3 inh -2.4, Arrestin-AP2 inh -6.6 and PLC-gamma1 inh -2.9.
For CC(=O)Nc1ccc(/C=N/NC(=S)NC(C)C)cc1 the results were NTR1 agonist -1.8, PLC-beta3 inh 3.0, Arrestin-AP2 inh -2.8, PLC-gamma1 inh 11.9*, PLCgamma1 ctr -6.1 and PLCb3 confirm 1.4.
COC(=O)c1ccc(N=c2sc(C(=O)OC)cc(=O)n2C)cc1 was read as PLC-beta3 inh 4.9, Arrestin-AP2 inh -1.3 and PLC-gamma1 inh 4.8.
Screening CCCCNC(=O)C[C@H]1C[C@@]2(C(=O)OCC)CCCC3=C2N(CCC3)C1=O returned PLC-beta3 inh 2.3 and PLC-gamma1 inh 4.3.
CCOc1ccc(N2C(=O)CC(S/C(N)=N/N=C/c3cccs3)C2=O)cc1 (stereo not drawn) was read as NTR1 agonist 1.1, PLC-beta3 inh 5.4, Arrestin-AP2 inh -10.4, PLC-gamma1 inh 10.3*, PLCgamma1 ctr 2.8 and PLCb3 confirm 5.5.

Screening data (PubChem)
